# Source: PubChem (several laboratories)
# Hep lipid drop = inhibitors of hepatocyte lipid droplet formation, primary screen, imaging, high-throughput imaging, BODIPY stain. AML12 mouse hepatocytes, oleate lipid droplets. inhibition, % at 6.5 µM. hit rate 0.4% among 240,000. AID 1656, 2009;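 active means lipid droplet intensity inhibited by at least 50%, with more than 500 cells counted; inconclusive means wells with under 300 cells, treated as cytotoxic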
#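 Technique: fluorescence imaging, 20x objective, two fields per well / Assay system: AML12 hepatocytes (mouse) / Measure: % inhibition of lipid droplet signal / Doses: 6.5 µM single-point dosing / Incubation: overnight exposure / Reagent: 100 µM oleic acid challenge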
# Redox H2O2 prof = compounds producing H2O2 with reducing agent – biochemical, NIH compound library profiling, artefact control for MLSCN library redox annotation, primary screen. DTT-dependent redox cycling H2O2, phenol red/HRP absorbance; 100% = 100 µM peroxide control, 0% = buffer. hit rate 0.03% among 200,000. activation, % at 10 µM;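 active means activation of at least 50% relative to the plate's high and low controls in the primary single-dose screen; inactive means activation below 50%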;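 further: compound incubated with DTT at 0.8 mM final as the reducing agent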
# Lmaj promast = Leishmania major promastigote growth inhibition, primary screen; Leishmania major promastigotes, resazurin fluorescence viability; inhibition, % at 10 µM; hit rate 9% among 200,000; in the data active means inhibition above about 50%;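 further: promastigotes grown with compound for 44 hours at 28 °C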
# T cruzi inh = inhibitors of intracellular T. cruzi growth, primary screen, luminescence, NIH3T3 host cells | T. cruzi beta-gal in NIH3T3, 90 h | inhibition, % (no concentration beside the values) | hit rate 1.4% among 300,000;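 active means mean inhibition across valid replicates above about 55%, limit read from the data; inconclusive means mean below that limit but half or more replicates reach it; inactive means mean below it, under half of replicates reach it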;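 further: signal also drops with host cell toxicity which is not excluded here; 0% = plate median of DMSO wells and 100% = zero luminescence signal; higher percent means less beta-gal luminescence so fewer parasites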
#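 System: mouse NIH/3T3 fibroblasts infected with β-gal-expressing T. cruzi Tulahuen C4 / Input: NIH/3T3 cells, 5,000 per well / Buffer or medium: Low-serum DMEM with 2% FBS / Probe or stimulus: 5000 reporter trypomastigotes per well / Schedule: ≥90 h infection period, 3 h prior cell attachment / Measured by: GalScreen luminescence, 60 min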
# MPTP inh = mitochondrial permeability transition pore inhibitors, primary screen, biochemical, isolated mouse mitochondria, absorbance | Ca2+ swelling absorbance, 30 min | inhibition, % at 10 µM | hit rate 1.4% among 360,000;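 active means inhibition of 50% or more, scaled per plate between neutral and stimulator controls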;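 further: 0% = DMSO wells given calcium and 100% = 1 mM EGTA wells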
# The depositor's hits bear a star; ? = inconclusive; . = no result shown. Shown is part of a subset that was picked to be rich in hits.
SMILES,Hep lipid drop,Redox H2O2 prof,Lmaj promast,T cruzi inh,MPTP inh
On1nnc2ccccc21,3,.,.,-16,1
O=C(c1sc2ccccc2c1Cl)N(Cc1ccco1)C1CCS(=O)(=O)C1 (centres undefined),.,3,96*,9,0
CC(=O)N=c1sc2c3ccccc3ccc2n1C,.,2,63*,66*,1
O=C(c1ccc(Cl)c([N+](=O)[O-])c1)N1CCN(c2ccccn2)CC1,0,0,-9,-31,0
CCOC(=O)N1CCN(C(=O)CN(Cc2ccc(Cl)cc2)S(=O)(=O)c2ccc(C)cc2)CC1,-17,0,93*,22,0
S=C(Nc1ccccc1)N1N=C(c2cccs2)CC1c1cccs1 (centres undefined),-20,1,74*,25,2
CCOC(=O)c1cnc2cc(F)c(F)cc2c1N1CCOCC1,3,.,.,-3,-1
Cc1ccc(S(=O)(=O)Nc2ccc(N3CCN(C)CC3)nc2)cc1,12,-1,7,58*,-1
O=C1CC(SC2=NCCS2)C(=O)N1c1cccc(Cl)c1Cl (centres undefined),0,0,-5,-14,1
COc1ccc(CCNCC(O)COc2cccc(Br)c2)cc1OC (centres undefined),6,.,.,54,1
NC(=O)c1oc2ccccc2c1NC(=O)C1COc2ccccc2O1 (centres undefined),-3,1,-6,-1,-2
Cc1ccc2nc(C(=O)N3CCc4c([nH]c5ccccc45)C3c3ccccn3)cn2c1 (centres undefined),8,0,68*,11,0
CCOC(=O)c1sc(NC(=O)CN2C(=O)NC3(CC(C)CC(C)(C)C3)C2=O)c(C(=O)OCC)c1C (centres undefined),5,0,18,51,-1
Cn1c(O)c(C2=c3ccccc3=NC2=O)[nH]c1=S,2,0,-4,-18,4
Cc1c(Cl)cccc1NC(=O)c1nc(C)n(-c2cc(OC(C)C)c(Cl)cc2Cl)n1,.,-3,19,56*,6
Cc1ccc(-n2cc(CN3CCC(O)(c4ccccn4)CC3)c(-c3ccc(F)cc3)n2)cc1,6,-1,73*,55*,45
CC(=O)N1CCN(Cc2nc3cc(NC(=O)COc4cccc(C)c4)ccc3n2C)CC1,8,.,.,-6,0
Nc1c(C(=O)c2ccc(Cl)cc2)sc2nsc(SCCN3CCOCC3)c12,-3,.,.,27,12
Cc1cc(-c2n[nH]c(=S)n2/N=C/C(Cl)=C/c2ccccc2)n[nH]1,-20,1,70*,-19,2
COc1cccc(/C=N/NC(=O)c2cc3c(OC)c(OC)ccc3[nH]2)c1OC,-8,0,73*,-23,2
COc1ccc(CCN(C)Cc2ccc(OC)c(OCc3ccccc3)c2)cc1OC,.,-3,5,45,1
CCOc1ccc(CCNC(=O)C(CCC(N)=O)NC(=O)OCc2ccccc2)cc1OCC (centres undefined),35,-1,-1,5,-1
CCOc1ccc(CC(=O)N/N=C(\C)c2cccnc2)cc1,-2,.,.,9,0
NC(=O)CCn1nc(-c2ccc(Cl)cc2)c2ccccc2c1=O,1,3,3,-4,-1
O=C(CCN(CCO)Cc1ccccc1)Nc1ccc(Br)cc1,.,2,19,-17,1
SMILES,Hep lipid drop,Redox H2O2 prof,Lmaj promast,T cruzi inh,MPTP inh
CCOc1ccccc1-c1nc(C(N)=O)c2[nH]c(=O)n(-c3cccc(C)c3)c2n1,.,-4,64*,-12,-2
CCOCCCN(Cc1cc2cc(C)cc(C)c2[nH]c1=O)C(=O)N(CC)CC,2,3,58*,15,1
C=CCn1c(CNc2ccccc2)nnc1SCC(=O)N/N=C/c1ccccc1O,-6,0,97*,13,-5
Cc1c(C)c(C)c2[nH]c(-c3ccc4c(c3)OCO4)nc2c1C,35,.,.,58*,2
COc1ccc(-n2c(-c3ccccc3)c[n+]3c2CCC3)cc1,0,.,.,12,-1
Cc1c(NC(=O)c2cccs2)c(=O)n(-c2ccccc2)n1C,-16,-1,-4,3,0
CCC(=O)N/N=C/c1ccc(OS(=O)(=O)c2ccccc2)cc1,-6,0,57*,-2,0
CC(C)(C)C(=O)Nc1ccccc1N1CCN(C(=O)c2ccc(Cl)cc2)CC1,0,2,18,16,-3
COc1ccc2sc(N(CCN(C)C)C(=O)c3ccc4ccccc4c3)nc2c1,19,.,.,36,2
Cn1nc(-c2ccc(Cl)cc2)cc1NC(=O)CCCC(=O)O,-6,.,.,15,-1
